Source: publication PMC2761948 (Journal of medicinal chemistry, 2009)

Legend:
4T1 cells [1] = experiment: Migration assay; format: cell-based, mouse
In short: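 Trypsinised 4T1 cells (5 × 10^4) in 0.2% FBS RPMI with test compound were placed in Transwell inserts (12-μm pore polycarbonate) for 30 min at 37 °C. Inserts then moved to wells with 10% FBS RPMI for 24 h. Migrated and non-migrated cells were crystal violet-stained and methanol-solubilised separately; A570 read. Background-corrected % migration normalised to vehicle; mean ± SD, n = 3.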

4T1 cells [2] = experiment: F-actin immunostaining; format: cell-based, mouse; details: 4-h exposure
In short: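 Cells grown overnight on coverslips, then exposed to test compound for 4 h in 2% FBS RPMI 1640. They were fixed in 3.7% formaldehyde, permeabilised 1 h (PBS, 0.1% Triton X-100, 0.1% BSA) and stained 30 min with Alexa Fluor 488 phallotoxin, with DAPI counterstain. Confocal imaging (488/543 nm excitation); fluorescence intensity expressed as % of untreated control.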

[3] = tested on: focal adhesion kinase (FAK); experiment: FAK immunostaining and Western blotting; format: cell-based, mouse; details: 1 h; for FAK degradation (Western blotting): 4T1 cells
In short: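 4T1 cells treated for 1 h with test compound or DMSO. For focal adhesion sites, cells were fixed and immunostained with anti-FAK antibody (2.5 μM test compound, 5 μM comparator). For FAK stability, each agent was given at 5 μM and cell lysates were immunoblotted with anti-FAK monoclonal antibody.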

[4] = tested on: MCF-7 breast cancer cells; experiment: Adhesion assay, MCF-7 cells to Matrigel-coated surface; format: cell-based, human; details: at 100 μM
In short: (§1)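 Wells coated with 12% (v/v) Matrigel for 1 h at 37 °C, washed with 0.1% BSA-RPMI, then blocked with 0.5% BSA-RPMI for 60 min. Cells were pretreated with test compound for 60 min at 37 °C, seeded at 2 × 10^4 per well, and left to adhere for 30 min. Adherent cells were fixed in formalin, stained with crystal violet and solubilised in 2% SDS; A570 read. Mean ± SD, n = 3.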

[5] = tested on: SKBR3 breast cancer cells; experiment: Adhesion assay, SKBR3 cells to Matrigel-coated surface; format: cell-based, human; details: at 100 μM
In short: as §1

[6] = tested on: 4T1 metastatic breast cancer cells; experiment: Adhesion assay, 4T1 cells to Matrigel-coated surface; format: cell-based, mouse; details: read-out: IC50, inhibition of 4T1 cell adhesion

Cc1c(C)c2c(c(C)c1OC(=O)CCC(=O)O)CC[C@](C)(/C=C/CC(C)CCCC(C)C)O2 (stereo partly shown) [Compound 4, Succinic acid mono-[2-(4,8-dimethyl-non-1-enyl)-2,5,7,8-tetramethyl-chroman-6-yl] ester]
inhibition of serum-induced 4T1 cell migration (4T1 cells [1]; at 5 μM): effective in inhibiting cell migration

Cc1c(C)c2c(c(C)c1OCC(=O)O)CC[C@](C)(CCCC(C)CCCC(C)C)O2 (stereo partly shown) [Compound 6, [2-(4,8-Dimethyl-nonyl)-2,5,7,8-tetramethyl-chroman-6-yloxy]-acetic acid]
effect on actin stress fiber and lamellipodia formation (4T1 cells [2]; 10 μM): rapid dissolution of stress fiber and impairment of lamellipodia formation
inhibition of serum-induced 4T1 cell migration (4T1 cells [1]; at 5 μM): effective in inhibiting cell migration

α-tocopheryl succinate [Compound 1, reference compound]
FAK degradation (Western blotting) ([3]; 5 μM): less evident or not appreciable
effect on focal adhesion sites (anti-FAK immunostaining) ([3]; 5 μM, negative control): typical punctate pattern
suppression of MCF-7 cell adhesion [4]: ineffective
suppression of SKBR3 cell adhesion [5]: ineffective
effect on actin stress fiber (4T1 cells [2]; 50 μM): remained largely intact
inhibition of serum-induced 4T1 cell migration (4T1 cells [1]; at 50 μM): little effect
IC50 [6]: 10 µM

Cc1c(C)c2c(c(C)c1OC(=O)CCC(=O)O)CC[C@](C)(CCCC(C)CCCC(C)C)O2 (stereo partly shown) [Compound 2]
FAK degradation (Western blotting) ([3]; 5 μM): less evident or not appreciable
inhibition of serum-induced 4T1 cell migration (4T1 cells [1]; at 5 μM): little effect

Cc1c(C)c2c(c(C)c1OCC(=O)O)CC[C@](C)(/C=C/CC(C)CCCC(C)C)O2 (stereo partly shown) [Compound 5, [2-(4,8-Dimethyl-non-1-enyl)-2,5,7,8-tetramethyl-chroman-6-yloxy]-acetic acid]
effect on focal adhesion sites (anti-FAK immunostaining) ([3]; 2.5 μM): loss of focal adhesion sites
FAK degradation (Western blotting) ([3]; 5 μM): induced FAK degradation
effect on actin stress fiber and lamellipodia formation (4T1 cells [2]; 5 μM): rapid dissolution of stress fiber and impairment of lamellipodia formation
inhibition of serum-induced 4T1 cell migration (4T1 cells [1]; at 5 μM): effective in inhibiting cell migration
